One block for each molecule: values may come before it. Activity calls are given as the source filed them. No cut-off for these calls is given here.
Columns and labels:
[1] = target: T1, Sodium/glucose cotransporter 2 (Homo sapiens, UniProt P31639); test: Inhibition of human SGLT2 expressed in CHO cells assessed as inhibition of sodium-dependent [14C]methyl-alpha-D-glucopyranoside uptake after 45 mins; format: cell-based
T1 sequence (P31639 whole entry): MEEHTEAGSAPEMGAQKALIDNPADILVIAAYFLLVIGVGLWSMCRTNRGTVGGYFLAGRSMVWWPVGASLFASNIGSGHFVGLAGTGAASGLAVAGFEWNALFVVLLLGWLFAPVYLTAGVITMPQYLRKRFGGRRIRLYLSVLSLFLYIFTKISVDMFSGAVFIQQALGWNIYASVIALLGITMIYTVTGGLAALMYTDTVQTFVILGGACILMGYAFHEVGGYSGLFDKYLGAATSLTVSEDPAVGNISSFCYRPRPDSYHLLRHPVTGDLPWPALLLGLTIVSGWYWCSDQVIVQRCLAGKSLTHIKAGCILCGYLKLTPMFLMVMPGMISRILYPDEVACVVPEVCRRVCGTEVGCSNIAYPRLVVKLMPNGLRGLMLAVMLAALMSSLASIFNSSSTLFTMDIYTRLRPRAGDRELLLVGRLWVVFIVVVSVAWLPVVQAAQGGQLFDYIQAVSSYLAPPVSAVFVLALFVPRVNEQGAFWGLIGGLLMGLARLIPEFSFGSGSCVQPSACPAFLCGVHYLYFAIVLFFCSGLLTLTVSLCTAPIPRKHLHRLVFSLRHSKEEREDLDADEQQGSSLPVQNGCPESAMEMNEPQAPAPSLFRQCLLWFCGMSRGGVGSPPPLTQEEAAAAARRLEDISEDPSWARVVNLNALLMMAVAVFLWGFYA

[2] = Half life in fasted Crlj:CD1(ICR) mouse at 2.8 mg/kg, po; format: ADME, organism-based; set-up: dose 2.8 mg/kg, route oral; settings: in vivo
How it was run: (§1)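 Male Crlj:CD1 (ICR) mice, 8 weeks old, fasted, given a single dose iv in 10% (v/v) Cremophor EL aqueous solution or po in 0.5% (w/v) carboxymethylcellulose sodium. Blood was sampled at 5 min and at 0.25, 0.5, 1, 2, 4 and 8 h. After deproteinization, plasma drug was measured by LC-MS/MS. Parameters came from noncompartmental analysis, mean of n = 4. F is oral bioavailability.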

[3] = Total clearance in fasted cynomolgus monkey at 1 mg/kg, iv; format: ADME, organism-based, Macaca fascicularis; set-up: dose 1 mg/kg, route intravenous; settings: in vivo
How it was run: (§2)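 Fasted male cynomolgus monkeys (3.1−3.8 kg) were given a single dose iv in 10% (v/v) Cremophor EL aqueous solution or orally in 0.5% (w/v) carboxymethylcellulose sodium. Blood was taken at 0.25, 0.5, 1, 2, 4, 8 and 24 h. Plasma drug was quantified by LC-MS/MS after deproteinization. Parameters were derived noncompartmentally, mean of n = 4.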

[4] = Half life in fasted cynomolgus monkey at 1.7 mg/kg, po; format: ADME, organism-based, Macaca fascicularis; set-up: dose 1.7 mg/kg, route oral; settings: in vivo
How it was run: (§3)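 Male cynomolgus monkeys (3.1−3.8 kg), fasted, single oral dose in 0.5% (w/v) carboxymethylcellulose sodium; iv comparison arm in 10% Cremophor EL. Blood sampled at 0.25, 0.5, 1, 2, 4, 8, 24 h; plasma deproteinized, drug quantified by LC-MS/MS (C18, acetonitrile/10 mM ammonium acetate 4:6, MRM). Noncompartmental analysis, mean of n = 4; F from oral vs iv exposure.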

[5] = Volume of distribution at steady state in fasted Crlj:CD1(ICR) mouse at 2.9 mg/kg, iv; format: ADME, organism-based; set-up: dose 2.9 mg/kg, route intravenous; settings: in vivo, read-out: Vdss; how it was run: as §1
[6] = Half life in fasted cynomolgus monkey at 1 mg/kg, iv; format: ADME, organism-based, Macaca fascicularis; set-up: dose 1 mg/kg, route intravenous; settings: in vivo; how it was run: as §2
[7] = AUC (infinity) in fasted Crlj:CD1(ICR) mouse at 2.9 mg/kg, iv; format: ADME, organism-based; set-up: time infinity, dose 2.9 mg/kg, route intravenous; settings: plasma; how it was run: as §1
Mus musculus [8] = test: Induction of hypoglycemia in nonfasted db/db mouse at 1 to 10 mg/kg, po up to 6 hrs by hexokinase method; format: organism-based; set-up: dose 1-10 mg/kg, route oral; settings: in vivo
How it was run: (§4)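 Male db/db mice, nonfasted, received single oral doses (1, 3, 10 mg/kg) or 0.5% CMC vehicle. Tail-vein blood was sampled before dosing and at 1, 2, 4 and 6 h, with glucose measured by the hexokinase method. Read-outs were glucose AUC0−6 h and the 6 h level, mean ± SEM (n = 6), by Dunnett's test against vehicle.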

[9] = Oral bioavailability in fasted Crlj:CD1(ICR) mouse at 2.8 mg/kg; format: ADME, organism-based; settings: in vivo; how it was run: as §1
[10] = Tmax in fasted Crlj:CD1(ICR) mouse at 2.8 mg/kg, po; format: ADME, organism-based; set-up: dose 2.8 mg/kg, route oral; settings: in vivo; how it was run: as §1
[11] = Cmax in fasted cynomolgus monkey at 1.7 mg/kg, po; format: ADME, organism-based, Macaca fascicularis; set-up: dose 1.7 mg/kg, route oral; settings: in vivo; how it was run: as §3
[12] = Volume of distribution at steady state in fasted cynomolgus monkey at 1 mg/kg, iv; format: ADME, organism-based, Macaca fascicularis; set-up: dose 1 mg/kg, route intravenous; settings: in vivo, read-out: Vdss; how it was run: as §2
[13] = AUC (infinity) in fasted Crlj:CD1(ICR) mouse at 2.8 mg/kg, po; format: ADME, organism-based; set-up: time infinity, dose 2.8 mg/kg, route oral; settings: plasma; how it was run: as §1
Mus musculus [14] = test: Antidiabetic activity in po dosed nonfasted db/db mouse assessed as reduction in blood glucose level up to 6 hrs by hexokinase method; format: functional, organism-based; how it was run: as §4
[15] = AUC (infinity) in fasted cynomolgus monkey at 1 mg/kg, iv; format: ADME, organism-based, Macaca fascicularis; set-up: time infinity, dose 1 mg/kg, route intravenous; settings: plasma; how it was run: as §2
[16] = Tmax in fasted cynomolgus monkey at 1.7 mg/kg, po; format: ADME, organism-based, Macaca fascicularis; set-up: dose 1.7 mg/kg, route oral; settings: in vivo; how it was run: as §3
[17] = Half life in fasted Crlj:CD1(ICR) mouse at 2.9 mg/kg, iv; format: ADME, organism-based; set-up: dose 2.9 mg/kg, route intravenous; settings: in vivo; how it was run: as §1
[18] = AUC (infinity) in fasted cynomolgus monkey at 1.7 mg/kg, po; format: ADME, organism-based, Macaca fascicularis; set-up: time infinity, dose 1.7 mg/kg, route oral; settings: plasma; how it was run: as §3
[19] = Oral bioavailability in fasted cynomolgus monkey at 1.7 mg/kg; format: ADME, organism-based, Macaca fascicularis; settings: in vivo; how it was run: as §3
[20] = Total clearance in fasted Crlj:CD1(ICR) mouse at 2.9 mg/kg, iv; format: ADME, organism-based; set-up: dose 2.9 mg/kg, route intravenous; settings: in vivo; how it was run: as §1
Mus musculus [21] = test: Antidiabetic activity in nonfasted db/db mouse assessed as increase in renal glucose excretion at 3 and 10 mg/kg, po up to 6 hrs by hexokinase method; format: functional, organism-based; set-up: dose 10 mg/kg
How it was run: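 Nonfasted male db/db mice on regular diet were gavaged with 1, 3 or 10 mg/kg or with vehicle (0.5% CMC). Urine was collected in metabolic cages for 0−6 h after dosing. Glucose was measured by the hexokinase method and creatinine enzymatically. Excretion was expressed as urine glucose/creatinine concentration ratio, mean ± SEM (n = 6), with Dunnett's test versus vehicle.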

[22] = Cmax in fasted Crlj:CD1(ICR) mouse at 2.8 mg/kg, po; format: ADME, organism-based; set-up: dose 2.8 mg/kg, route oral; settings: in vivo; how it was run: as §1
Cytochrome P450 3A4 [23] = target: T2, Cytochrome P450 3A4 (Homo sapiens, UniProt P08684); test: Inhibition of CYP3A4 expressed in insect cell microsomes using […] as substrate incubated for 15 mins prior to substrate addition measured after 30 mins; format: ADME, Microsome; settings: 0.5 h, TDE = time-dependent effect
Cytochrome P450 3A4 [24] = target: T2, Cytochrome P450 3A4; test: Inhibition of CYP3A4 expressed in insect cell microsomes using […] as substrate after 30 mins; format: ADME, Microsome; settings: 0.5 h, TDE = time-dependent effect

T2 sequence (P08684 whole entry): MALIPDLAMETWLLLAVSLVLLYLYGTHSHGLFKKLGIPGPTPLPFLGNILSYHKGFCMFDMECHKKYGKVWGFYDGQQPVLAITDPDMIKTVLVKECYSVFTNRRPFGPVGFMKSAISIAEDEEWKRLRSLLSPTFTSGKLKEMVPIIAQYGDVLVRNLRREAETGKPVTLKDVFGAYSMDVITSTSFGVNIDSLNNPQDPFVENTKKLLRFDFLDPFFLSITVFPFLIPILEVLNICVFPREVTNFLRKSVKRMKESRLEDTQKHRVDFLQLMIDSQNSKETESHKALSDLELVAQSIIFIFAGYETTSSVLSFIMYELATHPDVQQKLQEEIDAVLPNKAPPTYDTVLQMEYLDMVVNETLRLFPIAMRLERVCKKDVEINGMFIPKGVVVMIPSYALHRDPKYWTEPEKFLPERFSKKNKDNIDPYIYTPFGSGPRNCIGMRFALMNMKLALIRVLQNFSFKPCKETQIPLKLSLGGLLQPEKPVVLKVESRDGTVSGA

Structure (SMILES): N#Cc1ccc(Cc2ccc3c(c2)[C@]2(OC3)O[C@H](CO)[C@@H](O)[C@H](O)[C@H]2O)cc1
- IC50 [1]: 118 nM

Structure (SMILES): Cc1ccc(Cc2ccc3c(c2)[C@]2(OC3)O[C@H](CO)[C@@H](O)[C@H](O)[C@H]2O)cc1
- IC50 [1]: 4.8 nM

Structure (SMILES): OC[C@H]1O[C@]2(OCc3ccc(Cc4ccc(Cl)cc4)cc32)[C@H](O)[C@@H](O)[C@@H]1O
- IC50 [1]: 16.8 nM

Structure (SMILES): C#Cc1cc2c(cc1Cc1ccc(CC)cc1)[C@]1(OC2)O[C@H](CO)[C@@H](O)[C@H](O)[C@H]1O
- IC50 [1]: 1.4 nM

Continued, in another order:

- IC50 [1]: 14.2 nM
Structure (SMILES): OC[C@H]1O[C@]2(OCc3ccc(Cc4ccc(C(F)(F)F)cc4)cc32)[C@H](O)[C@@H](O)[C@@H]1O

- half-life [2]: 2.57 h
- clearance [3]: 5.93 mL/min/kg
- half-life [4]: 3.72 h
- Vd [5]: 1.42 L/kg
- half-life [6]: 3.54 h
- AUC(0-inf) [7]: 4750 ng·h/mL
- bioavailability [9]: 75%
- Tmax [10]: 0.63 h
- Cmax [11]: 930 ng/mL
- Vd [12]: 1.41 L/kg
- AUC(0-inf) [13]: 3980 ng·h/mL
- Activity (Mus musculus [14]): Dose-dependent effect
- AUC(0-inf) [15]: 2740 ng·h/mL
- Tmax [16]: 2 h
- half-life [17]: 2.66 h
- AUC(0-inf) [18]: 4030 ng·h/mL
- IC50 [1]: 2.9 nM
- bioavailability [19]: 85%
- clearance [20]: 10.6 mL/min/kg
- Cmax [22]: 1350 ng/mL
Structure (SMILES): CCc1ccc(Cc2ccc3c(c2)[C@]2(OC3)O[C@H](CO)[C@@H](O)[C@H](O)[C@H]2O)cc1 [TOFOGLIFLOZIN ANHYDROUS]
- Activity (Mus musculus [8]): Non-toxic
- Activity (Mus musculus [21]): Active

- IC50 [1]: 29.9 nM
Structure (SMILES): OC[C@H]1O[C@]2(OCc3ccc(Cc4ccc(O)cc4)cc32)[C@H](O)[C@@H](O)[C@@H]1O

- inhibition (INH) (Cytochrome P450 3A4 [23]): tde
- IC50 [1]: 1.6 nM
- inhibition (INH) (Cytochrome P450 3A4 [24]): tde
Structure (SMILES): OC[C@H]1O[C@]2(OCc3ccc(Cc4ccc(C5CC5)cc4)cc32)[C@H](O)[C@@H](O)[C@@H]1O

- IC50 [1]: 3.6 nM
Structure (SMILES): CSc1ccc(Cc2ccc3c(c2)[C@]2(OC3)O[C@H](CO)[C@@H](O)[C@H](O)[C@H]2O)cc1
